# Experimental data reported in ChEMBL document CHEMBL1150050, “Antimutagenic agents from natural products” (J Nat Prod, 1992).
# Activity calls are given as the source filed them. The rule behind the calls is not given here.
# Tests used:
# Salmonella typhimurium [1] = assay: Toxicity in Salmonella Typhimurium TA100 at 75 to 300 ug/plate after 48 to 72 hrs in presence of liver S-9 fraction; assay type: organism-based; conditions: salmonella enterica subsp. enterica serovar typhimurium
# In short: (§1)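 Toxicity plates were set up with bacteria, Ames S-9 preparation and test substance, with histidine in place of 2-aminoanthracene. They were mixed with top agar and incubated 48–72 h.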
# Salmonella typhimurium [2] = assay: Antimutagenic activity in Salmonella Typhimurium TA100 assessed as inhibition of ethyl methanesulfonate-induced mutation at 32 to 300 ug/plate after 48 to 72 hrs by Ames assay in presence of liver S-9 fraction; assay type: functional, Salmonella enterica subsp. enterica serovar Typhimurium; parameters: scale not given: the % may be the effect or the level left
# Salmonella typhimurium [3] = assay: Toxicity in Salmonella Typhimurium TA98 at 75 to 300 ug/plate after 48 to 72 hrs in presence of liver S-9 fraction; assay type: organism-based; conditions: salmonella enterica subsp. enterica serovar typhimurium; in short: as §1
# Salmonella typhimurium [4] = assay: Antimutagenic activity in Salmonella Typhimurium TA98 assessed as inhibition of 2-aminoanthracene-induced mutation at 75 ug/plate after 48 to 72 hrs by Ames assay in presence of liver S-9 fraction; assay type: functional, organism-based; conditions: Salmonella enterica subsp. enterica serovar Typhimurium
# In short: (§2)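 Bacteria were combined with Ames S-9 metabolic activation preparation, test substance in DMSO and 2-aminoanthracene at 2.5 μg/plate, mixed with top agar and incubated 48–72 h. Mutagenicity inhibition was assessed relative to 2-aminoanthracene.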
# Salmonella typhimurium [5] = assay: Antimutagenic activity in Salmonella Typhimurium TA98 assessed as inhibition of 2-aminoanthracene-induced mutation at 150 ug/plate after 48 to 72 hrs by Ames assay in presence of liver S-9 fraction; assay type: functional, organism-based; conditions: Salmonella enterica subsp. enterica serovar Typhimurium; in short: as §2
# Salmonella typhimurium [6] = assay: Antimutagenic activity in Salmonella Typhimurium TA100 assessed as inhibition of ethyl methanesulfonate-induced mutation at 300 ug/plate after 48 to 72 hrs by Ames assay in presence of liver S-9 fraction; assay type: functional, organism-based; conditions: Salmonella enterica subsp. enterica serovar Typhimurium
# Salmonella typhimurium [7] = assay: Toxicity in Salmonella Typhimurium TA98 at 75 to 600 ug/plate after 48 to 72 hrs in presence of liver S-9 fraction; assay type: organism-based; conditions: salmonella enterica subsp. enterica serovar typhimurium; in short: as §1
# Salmonella typhimurium [8] = assay: Toxicity in Salmonella Typhimurium TA100 at 75 to 600 ug/plate after 48 to 72 hrs in presence of liver S-9 fraction; assay type: organism-based; conditions: salmonella enterica subsp. enterica serovar typhimurium; in short: as §1
Compound,Activity (Salmonella typhimurium [1]),Activity (Salmonella typhimurium [2]) [%],Activity (Salmonella typhimurium [3]),Activity (Salmonella typhimurium [4]),Activity (Salmonella typhimurium [5]),Activity (Salmonella typhimurium [6]),Activity (Salmonella typhimurium [7]),Activity (Salmonella typhimurium [8])
CC1(C)[C@@H](Br)CC[C@]2(C)Oc3cc(Br)c(O)cc3C[C@@H]12,Non-toxic,80,Non-toxic,Active,Active,Active,,
CC1(C)[C@@H](Br)CC[C@@]2(C)Oc3cc(Br)c(O)cc3C[C@@H]12 [CYMOBARBATOL],Non-toxic,80,Non-toxic,Active,Active,Active,,
CC(C)=CCC/C(C)=C/Cc1cc(O)c(Br)cc1O [CYMOPOL],,,,,,,Toxic,Toxic
